Test [1] has as its system DU-145. Nature of the test: Growth inhibition of human DU145 cells after 96 hrs by trypan blue exclusion assay. It counts as functional. The note with it: DU-145, 96 h.
The subject of test [2] is K562. Nature of the test: Growth inhibition of human K562 cells expressing p210Bcr/Abl after 96 hrs by trypan blue exclusion assay. The note with it: K562, 96 h. The format is functional, cell-based. The gist of the method: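 K562 cells were kept in RPMI with 10% FBS and penicillin–streptomycin at 37 °C under 5% CO2. Cells were seeded at 1 × 10^5 cells/mL with a range of compound concentrations, using DMSO as the negative control. After 96 h, viability was counted by Trypan blue exclusion and expressed as percent of DMSO control to derive GI50.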

By GI50 is commonly meant the concentration at which growth is held to half of that of the control. Read a high GI50 as less potent growth inhibition. Turning to `COc1ccccc1/C=C(\C(=O)c1ccc(Cl)cc1)S(=O)(=O)Cc1ccc(Cl)cc1`, the GI50 in test [1] and in test [2] was 25 µM in each case.

On to `O=C(/C(=C\c1ccc(Oc2ccccc2)cc1)SCc1ccccc1Cl)c1ccc(Cl)cc1`, for which the 50% growth inhibitory concentration (GI50) in test [1] and in test [2] was 1 µM in each case.

For the compound `Cc1ccc(CS/C(=C/c2ccc(C)s2)C(=O)c2ccc(Cl)cc2)cc1`, the GI50 in test [1] and in test [2] was 50 µM each time.

For the compound `N#Cc1ccc(C(=O)/C(=C\c2ccc(O)c([N+](=O)[O-])c2)SCc2ccc(Br)cc2)cc1`, the GI50 in test [1] and in test [2] was 10 µM each time.

For the compound `Cc1ccc(S/C(=C/c2c(O)cc(O)cc2O)C(=O)c2ccc(Br)cc2)cc1`, the results for the GI50 in test [1] and in test [2] were more than 100 µM and 50 µM, respectively.

Take `COc1ccc(S(=O)(=O)/C(=C/c2ccccc2OCc2ccccc2)C(=O)c2ccc(Cl)cc2)cc1`: the GI50 in test [1] and in test [2] was 1 µM in each case.

As to `COc1cc(OC)c(/C=C(\C(=O)c2ccc(Cl)cc2)S(=O)(=O)c2ccc(C)cc2)c(OC)c1`, the values for the GI50 in test [1] and in test [2] were 25 µM and 10 µM, respectively.

As to `O=C(/C(=C\c1ccc(O)cc1O)SCc1cccc(Cl)c1)c1ccc(Br)cc1`, the GI50 in test [1] turned out to be 50 µM; in test [2], 25 µM.

Regarding `CN(C)c1ccc(/C=C(\C(=O)c2ccc(Cl)cc2)S(=O)(=O)c2ccc(Br)cc2)cc1`, the GI50 in test [1] is more than 100 µM; in test [2] it was 50 µM.

`Cc1ccc(CS(=O)(=O)/C(=C/c2c(O)cc(O)cc2O)C(=O)c2ccc(Cl)cc2)cc1`: the 50% growth inhibitory concentration (GI50) in test [1] and in test [2] was more than 100 µM each time.

As to `COc1ccccc1/C=C(/SCc1ccc(Cl)c(Cl)c1)C(=O)c1ccc(Cl)cc1`, the GI50 in test [1] and in test [2] was 10 µM each time.

As for `CN(C)c1ccc(/C=C(/SCc2ccc(F)cc2)C(=O)c2ccc(Cl)cc2)cc1`, the GI50 in test [1] was determined as 50 µM; in test [2] it was 1 µM.

`COc1ccc(/C=C(/SCc2ccc(F)cc2)C(=O)c2ccc(C(=O)O)cc2)cc1O`: the GI50 in test [1] was 10 µM; in test [2], 1 µM.

Consider `COc1ccc(S(=O)(=O)/C(=C/c2ccc(C)s2)C(=O)c2ccc(Cl)cc2)cc1`, for which the GI50 amounted to 25 µM in test [1] and 10 µM in test [2].

`Cc1ccc(CS(=O)(=O)/C(=C/c2ccc(Br)cc2)C(=O)c2ccc(Cl)cc2)cc1`: the results for the GI50 in test [1] and in test [2] were 25 µM and 10 µM, respectively.

For the compound `Cc1ccc(S/C(=C/c2c(F)c(F)c(F)c(F)c2F)C(=O)c2ccc(Cl)cc2)cc1`, the GI50 in test [1] and in test [2] was 25 µM throughout.

Take `CSc1ccc(/C=C(\C(=O)c2ccc(Br)cc2)S(=O)(=O)c2ccc(C)cc2)cc1`: the GI50 in test [1] and in test [2] was 1 µM throughout.

For the compound `CCOc1ccc(/C=C(\C(=O)c2ccc(Cl)cc2)S(=O)(=O)Cc2ccc(C)cc2)cc1OC`, the GI50 in test [1] and in test [2] was 10 µM each time.

Take `Cc1ccc(/C=C(/SCc2ccc(Cl)cc2)C(=O)c2ccc(Cl)cc2)s1`: the GI50 in test [1] and in test [2] was 50 µM in each case.

With `Cc1ccc(C)c(/C=C(\C(=O)c2ccc(Br)cc2)S(=O)(=O)Cc2ccc(F)cc2)c1`, the concentration for 50% growth inhibition (GI50) in test [1] and in test [2] was 1 µM in each case.

Turning to `O=C(/C(=C\c1ccc(O)c([N+](=O)[O-])c1)S(=O)(=O)c1ccc(I)cc1)c1ccc(I)cc1`, the GI50 in test [1] and in test [2] was 25 µM throughout.

Consider `O=C(/C(=C\c1ccc([N+](=O)[O-])c(O)c1)Sc1ccc(Br)cc1)c1c(F)c(F)c(F)c(F)c1F`, for which the GI50 in test [1] and in test [2] was 1 µM each time.

`O=C(/C(=C\c1ccc2ccccc2n1)SCc1ccc(F)cc1)c1ccc(Br)cc1`: the GI50 in test [1] and in test [2] was 25 µM each time.

`Cc1ccsc1/C=C(\C(=O)c1ccc(Cl)cc1)S(=O)(=O)Cc1ccc(F)cc1`: the concentration for 50% growth inhibition (GI50) amounted to 10 µM in test [1] and 1 µM in test [2].

For `Cc1ccc(S/C(=C/c2ccc(Cl)cc2Cl)C(=O)c2ccc(Cl)cc2)cc1`, the GI50 in test [1] and in test [2] was 10 µM throughout.

Regarding `O=C(/C(=C\c1ccc(Br)cc1)SCc1ccc(Cl)cc1)c1ccc(Cl)cc1`, the 50% growth inhibitory concentration (GI50) in test [1] and in test [2] was 1 µM in each case.

Regarding `CCOc1ccc(/C=C(/Sc2ccc(C)cc2)C(=O)c2ccc(Cl)cc2)cc1OC`, the GI50 turned out to be 25 µM in test [1] and 10 µM in test [2].

`O=C(/C(=C\c1ccc(OCc2ccccc2)cc1)SCc1cccc(Cl)c1)c1ccc(Br)cc1`: the GI50 in test [1] and in test [2] was 1 µM in each case.

Turning to `O=C(/C(=C\c1ccccc1OCc1ccccc1)S(=O)(=O)Cc1ccc(Cl)cc1)c1ccc(Br)cc1`, the GI50 turned out to be 10 µM in test [1] and 1 µM in test [2].

In the case of `O=C(/C(=C\c1c(O)cc(O)cc1O)S(=O)(=O)c1ccc(Br)cc1)c1ccc(Cl)cc1`, the GI50 in test [1] and in test [2] was more than 100 µM each time.

Regarding `O=C(/C(=C\c1ccc(OCc2ccccc2)cc1)S(=O)(=O)Cc1ccc(Cl)cc1)c1ccc(Cl)cc1`, the GI50 in test [1] and in test [2] was 1 µM each time.

Regarding `O=C(O)c1ccc(/C=C(/SCc2ccc(Cl)cc2)C(=O)c2ccc(C(=O)O)cc2)cc1`, the GI50 in test [1] and in test [2] was more than 100 µM throughout.

Consider `O=C(/C(=C\c1ccc(F)c([N+](=O)[O-])c1)SCc1ccc(Br)cc1)c1ccc(Cl)c([N+](=O)[O-])c1`, for which the GI50 in test [1] and in test [2] was more than 100 µM throughout.

With `O=C(/C(=C\c1ccc(I)cc1)Sc1ccc(Br)cc1)c1ccc(Br)cc1`, the GI50 in test [1] and in test [2] was 1 µM throughout.

Consider `O=C(/C(=C\c1ccc(F)c([N+](=O)[O-])c1)SCc1ccc(F)cc1)c1ccc(SCc2ccc(F)cc2)c([N+](=O)[O-])c1`, for which the GI50 worked out at 25 µM in test [1] and 1 µM in test [2].

Consider `O=C(O)c1ccc(C(=O)/C(=C\c2ccc(O)c([N+](=O)[O-])c2)SCc2ccc(F)cc2)cc1`, for which the GI50 in test [1] was more than 100 µM; in test [2], 50 µM.

With `COc1cc(OC)c(/C=C(\C(=O)c2ccc(Cl)cc2)S(=O)(=O)c2ccc(Br)cc2)c(OC)c1`, the GI50 in test [1] and in test [2] was more than 100 µM in each case.

For `COc1ccccc1/C=C(/SCc1ccc(F)cc1)C(=O)c1ccc(Br)cc1`, the GI50 in test [1] and in test [2] was 10 µM throughout.

On to `Cc1ccc(S(=O)(=O)/C(=C/c2cc(C)cc(C)c2)C(=O)c2ccc(Cl)cc2)cc1`, for which the GI50 in test [1] and in test [2] was 1 µM in each case.

Consider `COc1cc(/C=C(/Sc2ccc(Br)cc2)C(=O)c2ccc(Br)cc2)ccc1O`, for which the GI50 in test [1] and in test [2] was 1 µM each time.

`CSc1ccc(/C=C(\C(=O)c2ccc(Cl)cc2)S(=O)(=O)Cc2ccc(Cl)cc2)cc1`: the GI50 in test [1] turned out to be 10 µM; in test [2], 1 µM.

`CSc1ccc(/C=C(/SCc2ccc(Br)cc2)C(=O)c2ccc(C(=O)O)cc2)cc1`: the GI50 in test [1] and in test [2] was 10 µM in each case.

As to `O=C(/C(=C\c1ccc(Cl)c([N+](=O)[O-])c1)Sc1ccc(Br)cc1)c1ccc(Br)cc1`, the values for the GI50 in test [1] and in test [2] were 10 µM and 1 µM, respectively.

As to `Cc1ccc(CS/C(=C/c2c[nH]c3ccc(Cl)cc23)C(=O)c2ccc(Cl)cc2)cc1`, the GI50 in test [1] and in test [2] was 1 µM throughout.

Turning to `Cc1ccc(CS/C(=C/c2ccccc2Br)C(=O)c2ccc(Cl)cc2)cc1`, the GI50 in test [1] and in test [2] was 10 µM each time.

For the compound `O=C(/C(=C\c1cc(Cl)c(O)c(Cl)c1)SCc1ccc(Br)cc1)c1ccc(Br)cc1`, the GI50 in test [1] and in test [2] was 10 µM each time.

Consider `O=C(/C(=C\c1cc(Br)c(O)c(Br)c1)SCc1ccc(Br)cc1)c1ccc(Br)cc1`, for which the GI50 was 1 µM in test [1] and 10 µM in test [2].

For the compound `CC(=O)Nc1ccc(/C=C(/SCc2ccc(F)cc2)C(=O)c2ccc(C(=O)O)cc2)cc1[N+](=O)[O-]`, the GI50 in test [1] was determined as 10 µM; in test [2], 1 µM.

For the compound `CN(C)c1ccc(/C=C(/SCc2ccc(F)cc2)C(=O)c2ccc(C(=O)O)cc2)cc1`, the GI50 in test [1] and in test [2] was 10 µM in each case.

With `COc1ccc(S(=O)(=O)/C(=C/c2ccc(Cl)cc2Cl)C(=O)c2ccc(Br)cc2)cc1`, the 50% growth inhibitory concentration (GI50) in test [1] and in test [2] was 20 µM in each case.

The compound `O=C(/C(=C\c1ccc(F)cc1)Sc1ccc(Br)cc1)c1ccc(Br)cc1` displayed a GI50 in test [2] of 1 µM.

Consider `Cc1ccc(S(=O)(=O)/C(=C/c2ccc(O)c([N+](=O)[O-])c2)C(=O)c2ccc(Cl)cc2)cc1`, for which the GI50 in test [1] and in test [2] was 25 µM in each case.

As for `O=C(/C(=C/c1ccc(Cl)cc1)Cc1ccc(Cl)c(Cl)c1)c1ccc(Cl)cc1Cl`, the GI50 in test [1] and in test [2] was 1 µM throughout.

Take `CCOc1ccc(/C=C(\C(=O)c2ccc(Br)cc2)S(=O)(=O)c2ccc(Br)cc2)cc1OC`: the GI50 in test [1] and in test [2] was 1 µM in each case.

Turning to `O=C(/C(=C\c1ccc(OCc2ccccc2)cc1)SCc1ccc(Cl)cc1)c1ccc(Cl)cc1`, the values for the GI50 in test [1] and in test [2] were 1 µM and 10 µM, respectively.

Consider `O=C(/C(=C\c1ccc(O)c([N+](=O)[O-])c1)S(=O)(=O)Cc1ccc(Br)cc1)c1ccc(Br)cc1`, for which the GI50 in test [1] turned out to be 10 µM; in test [2] it was 1 µM.

In the case of `COc1ccc(S/C(=C/c2ccc(Br)cc2)C(=O)c2ccc(Br)cc2)cc1`, the GI50 came out at 20 µM in test [1] and 6 µM in test [2].

Take `COc1cc(OC)c(/C=C(\C(=O)c2ccc(Br)cc2)S(=O)(=O)c2ccc(C)cc2)c(OC)c1`: the 50% growth inhibitory concentration (GI50) in test [1] and in test [2] was more than 100 µM in each case.

`O=C(/C(=C\c1ccc(F)c([N+](=O)[O-])c1)Sc1ccc(Cl)cc1)c1ccc(Cl)cc1` came in with a concentration for 50% growth inhibition (GI50) in test [2] of 10 µM.

`COc1cccc(OC)c1/C=C(\C(=O)c1ccc(Br)cc1)S(=O)(=O)c1ccc(Br)cc1` showed a GI50 in test [1] of 10 µM.

Turning to `COc1ccc(/C=C(/SCc2ccc(Cl)cc2)C(=O)c2ccc(Cl)cc2)cc1O`, halving of growth in test [2] (GI50) required 1 µM.

In test [2], `O=C(/C(=C\c1ccc(F)c([N+](=O)[O-])c1)SCc1ccc(Br)cc1)c1ccc(C(F)(F)F)cc1` came in with a GI50 of 1 µM.

Source of the values: ChEMBL document CHEMBL1240409, “Design, synthesis and evaluation of (E)-alpha-benzylthio chalcones as novel inhibitors of BCR-ABL kinase” (Bioorg Med Chem, 2010).
